The values below come from ChEMBL document CHEMBL1125937, “Nucleosides and nucleotides. 100. 2'-C-cyano-2'-deoxy-1-beta-D-arabinofuranosyl-cytosine (CNDAC): design of a potential mechanism-based DNA-strand-breaking antineoplastic nucleoside” (J Med Chem, 1991).

SMILES strings stand for the structures. ≈ marks a conversion by molar mass, not a printed value.

Holding throughout (type): functional, cell-based
One experiment has as its system QG-56. Briefly: Inhibitory effect tested in vitro for the growth of Lung squamous-cell carcinoma QG-56 cell line. The following applies: Homo sapiens. An outline of the steps: (§1)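 MTT assay: tumor cells seeded at 1 × 10^4 per well, incubated 72 h with or without compound, then MTT added and OD 570 nm read. % inhibition = [1 − OD sample/OD control] × 100. IC50 is the concentration giving 50% inhibition of cell growth.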

The subject of a further experiment is HOS-TE85. Nature of the experiment: Inhibitory effect tested in vitro for the growth of Osteosarcoma MNNG-HOS cell line. The following applies: Homo sapiens. In outline:
as §1

The next experiment relates to NUGC-4. Nature of the experiment: Inhibitory effect tested in vitro for the growth of Stomach adenocarcinoma NUGC-4 cell line. The following applies: Homo sapiens. An outline of the steps:
as §1

The test system of the next experiment is PC-9. Nature of the experiment: Inhibitory effect tested in vitro for the growth of Lung adenocarcinoma PC-9 cell line. The following applies: Homo sapiens. An outline of the steps:
as §1

For another experiment, the system named is ST-KM-1. Briefly: Inhibitory effect tested in vitro for the growth of Stomach adenocarcinoma ST-KM cell line. The following applies: Homo sapiens. In outline: as §1
Another experiment concerns OST. Briefly: Inhibitory effect tested in vitro for the growth of Osteosarcoma OST cell line. The following applies: Homo sapiens. An outline of the steps: as §1
The next experiment has as its system PC-3. Briefly: Inhibitory effect tested in vitro for the growth of Lung adenocarcinoma PC-3 cell line. The following applies: Homo sapiens. An outline of the steps: as §1
A further experiment has as its system SK-ES1. Nature of the experiment: Inhibitory effect tested in vitro for the growth of Osteosarcoma SK-ES-1 cell line. The following applies: Homo sapiens. An outline of the steps: as §1
The test system of the next experiment is SW480. Briefly: Inhibitory effect tested in vitro for the growth of colon adenocarcinoma SW-480 cell line. The following applies: Homo sapiens. In outline:
as §1

The next experiment concerns MKN-28. Nature of the experiment: Inhibitory effect tested in vitro for the growth of Stomach adenocarcinoma MKN- 28 cell line. The following applies: Homo sapiens. An outline of the steps:
as §1

A further experiment concerns KHOS-321H. Briefly: Inhibitory effect tested in vitro for the growth of Osteosarcoma KHOS-321H cell line. The following applies: Homo sapiens. An outline of the steps: as §1
The next experiment deals with PC-13. Briefly: Inhibitory effect tested in vitro for the growth of Lung adenocarcinoma PC-13 cell line. The following applies: Homo sapiens, in the assay text read “Lung large-cell carcinoma” for “Lung adenocarcinoma”. An outline of the steps:
as §1

The subject of a further experiment is PC-8. Nature of the experiment: Inhibitory effect tested in vitro for the growth of Lung adenocarcinoma PC-8 cell line. The following applies: Homo sapiens. In outline: as §1
For the next experiment, the system named is MKN-7. Briefly: Inhibitory effect tested in vitro for the growth of Stomach adenocarcinoma MKN-7 cell line. The following applies: Homo sapiens. In outline: as §1
A further experiment concerns MKN-1. Briefly: Inhibitory effect tested in vitro for the growth of Stomach adenocarcinoma MKN-1 cell line. The following applies: Homo sapiens. An outline of the steps:
as §1

As usually defined, the IC50 is the point on the concentration scale where inhibition reaches its midpoint. A low value points to greater potency in that assay. `Nc1ccn([C@@H]2O[C@H](CO)[C@@H](O)[C@H]2O)c(=O)n1` [CYTIDINE]: the concentration for half-maximal inhibition (IC50) in the experiment on QG-56 was greater than 100 µg/mL; in the experiment on HOS-TE85, 2.6 µg/mL (≈ 10.7 µM); with NUGC-4 it was greater than 100 µg/mL; in the experiment with PC-9, 1.6 µg/mL (≈ 6.58 µM); in the experiment with ST-KM-1, greater than 100 µg/mL; with OST, greater than 100 µg/mL. In addition, the IC50 in the experiment on PC-3 was greater than 100 µg/mL; with SK-ES1, 0.09 µg/mL (≈ 0.37 µM); in the experiment with SW480 it was greater than 100 µg/mL; in the experiment on MKN-28 it was 4.5 µg/mL (≈ 18.5 µM); with KHOS-321H, 0.27 µg/mL (≈ 1.11 µM); in the experiment with PC-13, greater than 100 µg/mL. Also, the IC50 in the experiment with PC-8 came out at 0.28 µg/mL (≈ 1.15 µM).

`N#C[C@H]1[C@H](O)[C@@H](CO)O[C@H]1n1ccc(N)nc1=O` [TAS-109]: the half-inhibitory concentration (IC50) was found to be 40 µg/mL (≈ 159 µM) in the experiment with QG-56; 1.4 µg/mL (≈ 5.55 µM) with MKN-7; 6.8 µg/mL (≈ 27 µM) in the experiment on HOS-TE85; 5.2 µg/mL (≈ 20.6 µM) in the experiment on NUGC-4; 4.4 µg/mL (≈ 17.4 µM) in the experiment with PC-9; 2.8 µg/mL (≈ 11.1 µM) in the experiment on ST-KM-1. Also, the concentration for half-maximal inhibition (IC50) worked out at 6.4 µg/mL (≈ 25.4 µM) in the experiment with OST; 5.6 µg/mL (≈ 22.2 µM) in the experiment on PC-3; 2.2 µg/mL (≈ 8.72 µM) in the experiment with SK-ES1; 2.1 µg/mL (≈ 8.33 µM) in the experiment with MKN-1; 0.27 µg/mL (≈ 1.07 µM) with SW480; 1.7 µg/mL (≈ 6.74 µM) with MKN-28. Further, the IC50 in the experiment with KHOS-321H was 4.5 µg/mL (≈ 17.8 µM); in the experiment with PC-13, greater than 100 µg/mL; with PC-8, 4.6 µg/mL (≈ 18.2 µM).
